Assay results from ChEMBL document CHEMBL1140640, “C-geranyl compounds from Paulownia tomentosa fruits” (J Nat Prod, 2007).

Experiments:
[1] = tested on: Radical scavenging activity; assay: Antioxidant activity assessed as DPPH radical scavenging activity at 10 uM by TEAC assay; format: functional
Method in brief: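 Test solutions of 10 µM in MeOH were mixed 0.2 mL to 1.8 mL with methanolic DPPH at 22 mg/L. Absorbance at 517 nm was read every minute for 5 min, then every 5 min up to 30 min. Activity was followed over time and expressed as Trolox equivalent antioxidant capacity (TEAC).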

[2] = Cytotoxicity against rat WB344 cells at 5 uM after 24 hrs; format: cell-based; conditions: wb344, 24 h
Method in brief: (§1)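 Neutral red uptake: cells in DMEM were grown ~24 h, then given compounds in DMSO for 24 h, then NR-containing medium ([…] as printed) for 3 h. Cells were PBS-washed, fixed 15 min in 0.5% formaldehyde/1% CaCl2, and dye extracted in 1% HOAc/50% EtOH with 20 min shaking. Read at A540 as % of DMSO control; mean of three independent measurements.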

[3] = Cytotoxicity against rat WB344 cells at 25 uM after 24 hrs; format: cell-based; conditions: wb344, 24 h; method in brief: as §1
[4] = Cytotoxicity against rat WB344 cells at 100 uM after 24 hrs; format: cell-based; conditions: wb344, 24 h; method in brief: as §1
[5] = Cytotoxicity against rat WB344 cells after 24 hrs; format: cell-based; conditions: WB344, 24 h
Method in brief: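 Epithelioid cells were cultured in DMEM ~24 h, exposed 24 h to DMSO-dissolved compounds, then to neutral red for 3 h. After formaldehyde/CaCl2 fixation, dye was extracted in acidified ethanol and read at 540 nm. Inhibition = (1 − T/C) × 100 against control OD540; IC50 taken from dose-response curves.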

Compound	Trolox equivalent antioxidant capacity (TEAC) [1]	Activity [2] [%]	Activity [3] [%]	Activity [4] [%]	IC50 [5] [µM]
C=C(C)C(O)CC/C(C)=C/Cc1c(O)cc2c(c1O)C(=O)[C@H](O)[C@@H](c1ccc(O)c(OC)c1)O2 (stereo not given in full)	2				
COc1cc([C@@H]2CC(=O)c3c(cc(O)c(C/C=C(\C)CCC=C(C)C)c3O)O2)ccc1O	0.8	100	73	2	30.2
CC(C)=CCC/C(C)=C/Cc1c(O)cc2c(c1O)C(=O)C[C@@H](c1ccc(O)c(O)c1)O2 [NYMPHAEOL A]	5.2	98	57	2	14.3
CC(C)=CCC/C(C)=C/Cc1c(O)cc2c(c1O)C(=O)C[C@@H](c1ccc(O)cc1)O2 [BONANNIONE A]	0.4	97	95	9	
